Data from PMC5812400 (ESMO Open, 2018).

System: adult patients with advanced non-haematological malignancies
Assay: Safety and tolerability
Type: in vivo, human
How it was run: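 Patients on milled oral capsules, fasted, in 28-day cycles. AEs and SAEs recorded from first dose through 30 days after last dose. Graded by NCI CTCAE v4.03 and coded to MedDRA v19.0. Relatedness to study drug judged by investigator.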

Structure (SMILES): CC(C)n1nc(-c2ccc3oc(N)nc3c2)c2c(N)ncnc21 [TAK-228, Sapanisertib]
- AE resulting in TAK-228 discontinuation (QD 3 mg (n=11)): 0 n (%)
- Drug-related AE (QD 3 mg (n=11)): 10 (91) n (%)
- Drug-related AE: Abdominal pain (QD 3 mg (n=11)): 2 (18) n (%)
- Drug-related AE: Decreased appetite (QD 3 mg (n=11)): 3 (27) n (%)
- Drug-related AE: Diarrhoea (QD 3 mg (n=11)): 2 (18) n (%)
- Drug-related AE: Fatigue (QD 3 mg (n=11)): 6 (55) n (%)
- Drug-related AE: Hyperglycaemia (QD 3 mg (n=11)): 2 (18) n (%)
- Drug-related AE: Nausea (QD 3 mg (n=11)): 4 (36) n (%)
- Drug-related AE: Pruritus (QD 3 mg (n=11)): 4 (36) n (%)
- Drug-related AE: Rash (QD 3 mg (n=11)): 1 (9) n (%)
- Drug-related AE: Rash (maculopapular) (QD 3 mg (n=11)): 4 (36) n (%)
- Drug-related AE: Stomatitis (QD 3 mg (n=11)): 1 (9) n (%)
- Drug-related AE: Vomiting (QD 3 mg (n=11)): 1 (9) n (%)
- Drug-related SAE (QD 3 mg (n=11)): 0 n (%)
- Drug-related grade ≥3 AE (QD 3 mg (n=11)): 5 (46) n (%)
- Grade ≥3 AE (QD 3 mg (n=11)): 6 (55) n (%)
- Grade ≥3 AE: Abdominal pain (QD 3 mg (n=11)): 1 (9) n (%)
- Grade ≥3 AE: Anaemia (QD 3 mg (n=11)): 0 n (%)
- Grade ≥3 AE: Blood phosphorus decreased (QD 3 mg (n=11)): 1 (9) n (%)
- Grade ≥3 AE: Diarrhoea (QD 3 mg (n=11)): 1 (9) n (%)
- Grade ≥3 AE: Fatigue (QD 3 mg (n=11)): 0 n (%)
- Grade ≥3 AE: Hyperglycaemia (QD 3 mg (n=11)): 1 (9) n (%)
- Grade ≥3 AE: Hyponatraemia (QD 3 mg (n=11)): 1 (9) n (%)
- Grade ≥3 AE: Rash macular (QD 3 mg (n=11)): 1 (9) n (%)
- On-study deaths (QD 3 mg (n=11)): 0 n (%)
- SAE (QD 3 mg (n=11)): 3 (27) n (%)
- AE resulting in TAK-228 discontinuation (QD 4 mg (n=6)): 1 (17) n (%)
- Drug-related AE (QD 4 mg (n=6)): 6 (100) n (%)
- Drug-related AE: Abdominal pain (QD 4 mg (n=6)): 1 (17) n (%)
- Drug-related AE: Decreased appetite (QD 4 mg (n=6)): 2 (33) n (%)
- Drug-related AE: Diarrhoea (QD 4 mg (n=6)): 3 (50) n (%)
- Drug-related AE: Fatigue (QD 4 mg (n=6)): 4 (67) n (%)
- Drug-related AE: Hyperglycaemia (QD 4 mg (n=6)): 1 (17) n (%)
- Drug-related AE: Nausea (QD 4 mg (n=6)): 1 (17) n (%)
- Drug-related AE: Pruritus (QD 4 mg (n=6)): 3 (50) n (%)
- Drug-related AE: Rash (QD 4 mg (n=6)): 2 (33) n (%)
- Drug-related AE: Rash (maculopapular) (QD 4 mg (n=6)): 0 n (%)
- Drug-related AE: Stomatitis (QD 4 mg (n=6)): 2 (33) n (%)
- Drug-related AE: Vomiting (QD 4 mg (n=6)): 1 (17) n (%)
- Drug-related SAE (QD 4 mg (n=6)): 0 n (%)
- Drug-related grade ≥3 AE (QD 4 mg (n=6)): 5 (83) n (%)
- Grade ≥3 AE (QD 4 mg (n=6)): 6 (100) n (%)
- Grade ≥3 AE: Abdominal pain (QD 4 mg (n=6)): 0 n (%)
- Grade ≥3 AE: Anaemia (QD 4 mg (n=6)): 0 n (%)
- Grade ≥3 AE: Blood phosphorus decreased (QD 4 mg (n=6)): 0 n (%)
- Grade ≥3 AE: Diarrhoea (QD 4 mg (n=6)): 0 n (%)
- Grade ≥3 AE: Fatigue (QD 4 mg (n=6)): 2 (33) n (%)
- Grade ≥3 AE: Hyperglycaemia (QD 4 mg (n=6)): 1 (17) n (%)
- Grade ≥3 AE: Hyponatraemia (QD 4 mg (n=6)): 1 (17) n (%)
- Grade ≥3 AE: Rash macular (QD 4 mg (n=6)): 1 (17) n (%)
- On-study deaths (QD 4 mg (n=6)): 1 (17) n (%)
- SAE (QD 4 mg (n=6)): 2 (33) n (%)
- AE resulting in TAK-228 discontinuation (QD Total (n=17)): 1 (6) n (%)
- Drug-related AE (QD Total (n=17)): 16 (94) n (%)
- Drug-related AE: Abdominal pain (QD Total (n=17)): 3 (18) n (%)
- Drug-related AE: Decreased appetite (QD Total (n=17)): 5 (29) n (%)
- Drug-related AE: Diarrhoea (QD Total (n=17)): 5 (29) n (%)
- Drug-related AE: Fatigue (QD Total (n=17)): 10 (59) n (%)
- Drug-related AE: Hyperglycaemia (QD Total (n=17)): 3 (18) n (%)
- Drug-related AE: Nausea (QD Total (n=17)): 5 (29) n (%)
- Drug-related AE: Pruritus (QD Total (n=17)): 7 (41) n (%)
- Drug-related AE: Rash (QD Total (n=17)): 3 (18) n (%)
- Drug-related AE: Rash (maculopapular) (QD Total (n=17)): 4 (24) n (%)
- Drug-related AE: Stomatitis (QD Total (n=17)): 3 (18) n (%)
- Drug-related AE: Vomiting (QD Total (n=17)): 2 (12) n (%)
- Drug-related SAE (QD Total (n=17)): 0 n (%)
- Drug-related grade ≥3 AE (QD Total (n=17)): 10 (59) n (%)
- Grade ≥3 AE (QD Total (n=17)): 12 (71) n (%)
- Grade ≥3 AE: Abdominal pain (QD Total (n=17)): 1 (6) n (%)
- Grade ≥3 AE: Anaemia (QD Total (n=17)): 0 n (%)
- Grade ≥3 AE: Blood phosphorus decreased (QD Total (n=17)): 1 (6) n (%)
- Grade ≥3 AE: Diarrhoea (QD Total (n=17)): 1 (6) n (%)
- Grade ≥3 AE: Fatigue (QD Total (n=17)): 2 (12) n (%)
- Grade ≥3 AE: Hyperglycaemia (QD Total (n=17)): 2 (12) n (%)
- Grade ≥3 AE: Hyponatraemia (QD Total (n=17)): 2 (12) n (%)
- Grade ≥3 AE: Rash macular (QD Total (n=17)): 2 (12) n (%)
- On-study deaths (QD Total (n=17)): 1 (6) n (%)
- SAE (QD Total (n=17)): 5 (29) n (%)
- Asthaenic conditions, patients (QD arm): 59%
- Drug-related AE of any grade: decreased appetite (QD arm): 29%
- Drug-related AE of any grade: diarrhoea (QD arm): 29%
- Drug-related AE of any grade: fatigue (QD arm): 59%
- Drug-related AE of any grade: nausea (QD arm): 29%
- Drug-related AE of any grade: pruritus (QD arm): 41%
- Grade ≥3 AE: Fatigue (QD arm): 12%
- Grade ≥3 AE: Hyperglycaemia (QD arm): 12%
- Grade ≥3 AE: Hyponatraemia (QD arm): 12%
- Grade ≥3 AE: macular rash (QD arm): 12%
- SAEs, patients (QD arm): 29%
- Incidence of grade ≥3 drug-related AEs (QD milled TAK-228): 59%
- AE resulting in TAK-228 discontinuation (QW 20 mg (n=7)): 0 n (%)
- Drug-related AE (QW 20 mg (n=7)): 5 (71) n (%)
- Drug-related AE: Asthaenia (QW 20 mg (n=7)): 1 (14) n (%)
- Drug-related AE: Decreased appetite (QW 20 mg (n=7)): 1 (14) n (%)
- Drug-related AE: Dehydration (QW 20 mg (n=7)): 1 (14) n (%)
- Drug-related AE: Diarrhoea (QW 20 mg (n=7)): 4 (57) n (%)
